Measured values taken from ChEMBL document CHEMBL4043282, “Discovery of the First Potent, Selective, and Orally Bioavailable Signal Peptide Peptidase-Like 2a (SPPL2a) Inhibitor Displaying Pronounced Immunomodulatory Effects In Vivo” (J Med Chem, 2018).
Each block holds one molecule with its values, some of them ahead of it. Active and inactive are the calls of the source. No cut-off for these calls is given here.

What was measured:
[1] = Drug uptake in mouse spleen at 10 mg/kg, po administered as single dose after 4 hrs by LC/MS/MS analysis; type: ADME, organism-based; settings: read-out: Drug uptake
[2] = Total plasma concentration in mouse at 10 mg/kg, po administered as single dose after 4 hrs by LC/MS/MS analysis; type: ADME, organism-based
[3] = Total plasma concentration in mouse at 100 mg/kg, po administered as single dose after 4 hrs by LC/MS/MS analysis; type: ADME, organism-based
[4] = Stability in rat liver microsomes at […] preincubated for 3 mins followed by NADPH addition measured after 1 hr in presence of GSH and [13C2-15N-glycine]-GSH by HPLC/MS method; type: ADME, microsome; settings: read-out: Stability
[5] = Stability in mouse liver microsomes at […] preincubated for 3 mins followed by NADPH addition measured after 1 hr in presence of GSH and [13C2-15N-glycine]-GSH by HPLC/MS method; type: ADME, microsome; settings: read-out: Stability
[6] = test system: Mus musculus; test: In vivo inhibition of SPPL2a in mouse assessed as increase in CD74/p8 accumulation in splenocytes at 100 mg/kg, po administered as single dose measured after 4 hrs by Western blot method; type: functional, organism-based
[7] = Half life in Balb/c mouse at 5 mg/kg, iv by LC/MS/MS analysis; type: ADME, organism-based; settings: in vivo
[8] = test system: Mus musculus; test: Immunomodulatory activity in mouse assessed as reduction in follicular B cells in splenocyte at 3 to 30 mg/kg administered via oral gavage bid at 8 and 16 hrs dosing interval between first and second dose respectively for 11 days measured 16 hrs post last dose on day 12 by flow cytometry; type: functional, organism-based
In short: (§1)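 Mice gavaged with compound in 0.5% MC:0.5% Tween or PEG:D5W 3:1. Spleens dissociated in GentleMACS, filtered at 40 μm, ACK red-cell lysis, counted; 1 × 10^6 splenocytes stained 30 min on ice in HBSS/2% FBS/5 mM EDTA with antimouse panels for B-cell subsets (B220, CD21, CD23, IgM, IgD) or dendritic cells (PDCA1, CD11c, MHCII, lineage markers); analyzed on Fortessa flow cytometer.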

[9] = test system: Mus musculus; test: Dose normalized drug uptake in Balb/c mouse at 5 mg/kg, iv by LC/MS/MS analysis; type: ADME, organism-based; settings: in vivo
[10] = Octanol-buffer partition coefficient, log P of the compound by LC/MS/MS based shake flask method; type: physicochemical
[11] = Clearance in Wistar rat at 3 mg/kg, iv by LC/MS/MS analysis; type: ADME, organism-based; settings: in vivo
[12] = target: T1, Signal peptide peptidase-like 2A (Homo sapiens, UniProt Q8TCT8); test: Inhibition of human SPPL2a expressed in human U2OS cells using EGFP-labeled TNFalpha (1 to 76 residues) NTF as substrate after 24 hrs by Hoechst staining based high content imaging analysis; type: cell-based
T1 sequence (Q8TCT8 whole entry): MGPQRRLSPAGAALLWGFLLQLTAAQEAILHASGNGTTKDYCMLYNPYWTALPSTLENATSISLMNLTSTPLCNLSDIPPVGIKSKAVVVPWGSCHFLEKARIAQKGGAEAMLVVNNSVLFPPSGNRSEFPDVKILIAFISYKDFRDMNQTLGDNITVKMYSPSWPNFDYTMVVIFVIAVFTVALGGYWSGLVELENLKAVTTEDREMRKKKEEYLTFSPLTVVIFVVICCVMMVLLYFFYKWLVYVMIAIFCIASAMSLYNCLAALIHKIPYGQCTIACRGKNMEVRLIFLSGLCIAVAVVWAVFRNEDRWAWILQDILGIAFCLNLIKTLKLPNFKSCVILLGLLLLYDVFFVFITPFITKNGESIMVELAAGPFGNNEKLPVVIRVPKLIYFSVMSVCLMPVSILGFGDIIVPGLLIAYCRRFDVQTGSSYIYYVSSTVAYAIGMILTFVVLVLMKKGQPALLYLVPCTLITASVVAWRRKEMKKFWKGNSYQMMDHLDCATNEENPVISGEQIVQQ
In short: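 Stable U-2 OS lines expressing human SPPL2a, SPPL2b or SPP constitutively (mouse SPPL2a line analogous, mouse TNFα(aa1-77)-NTF-EGFP-NLS) with doxycycline-inducible EGFP substrate. 3000 cells/well, 3−4 h, then 11-point inhibitor 100 μM to 1 nM, 0.9% DMSO, 5 μg/mL doxycycline, 24 h 37 °C. PFA fixed, Hoechst nuclei; nuclear minus cytoplasmic EGFP intensity; inhibition vs 0.5 μM reference and DMSO; IC50 by nonlinear regression.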

[13] = test system: Salmonella typhimurium; test: Genotoxicity in Salmonella typhimurium by Ames test; type: toxicity; settings: salmonella enterica subsp. enterica serovar typhimurium
[14] = test system: Mus musculus; test: In vivo inhibition of SPPL2a in mouse assessed as accumulation of CD74/p8 in splenocyte lysate at 10 mg/kg administered via oral gavage as single dose measured 16 hrs post dose by Western blot method relative to control; type: functional
In short: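 Mice gavaged in 0.5% MC:0.5% Tween or PEG:D5W 3:1. Spleens dissociated, red cells lysed with ACK, 1 × 10^6 cells lysed with protease inhibitors; 18 μg lysate on 10% gel, blotted, CD74 full length and p8 detected with rat anti-mouse CD74 In-1 and Alexa488 anti-rat IgG, LiCor scan; p8/full-length ratio expressed as percent of reference compound ratio.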

[15] = Total plasma concentration in mouse at 30 mg/kg administered via oral gavage measured after 16 hrs post dose by LC/MS/MS analysis; type: ADME, organism-based
In short: (§2)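 Mice dosed by oral gavage in 0.5% MC:0.5% Tween or PEG:D5W 3:1. 50 μL blood taken retro-orbitally into LiHep tubes; in chronically dosed animals the trough sample came before the morning dose. Kept on ice, plasma separated by centrifugation at 2823g, 5 min, stored at −20 °C until analysis.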

[16] = Total plasma concentration in mouse at 3 mg/kg administered via oral gavage measured after 16 hrs post dose by LC/MS/MS analysis; type: ADME, organism-based; in short: as §2
[17] = Total concentration in Lewis rat blood at 30 mg/kg, po bid after 24 hrs by LC/MS/MS analysis; type: ADME, organism-based; settings: read-out: Drug uptake
[18] = Total concentration in Lewis rat blood at 3 mg/kg, po bid after 24 hrs by LC/MS/MS analysis; type: ADME, organism-based; settings: read-out: Drug uptake
[19] = test system: Mus musculus; test: Immunomodulatory activity in mouse assessed as reduction in total B cells in splenocyte administered via oral gavage bid at 8 and 16 hrs dosing interval between first and second dose respectively for 11 days measured 16 hrs post last dose on day 12 by B220 staining based flow cytometry; type: functional, cell-based
[20] = test system: Mus musculus; test: Immunomodulatory activity in mouse assessed as reduction in transition T2 B cells in splenocyte at 3 to 30 mg/kg administered via oral gavage bid at 8 and 16 hrs dosing interval between first and second dose respectively for 11 days measured 16 hrs post last dose on day 12 by flow cytometry; type: functional, organism-based; in short: as §1
[21] = test system: Mus musculus; test: Immunomodulatory activity in mouse assessed as reduction in myloid dendritic cells in splenocyte administered via oral gavage bid at 8 and 16 hrs dosing interval between first and second dose respectively for 11 days measured 16 hrs post last dose on day 12 by B220 staining based flow cytometry; type: functional, cell-based

concentration at 4 h [1]: 127 nM
concentration at 4 h [2]: 57 nM
concentration at 4 h [3]: 2090 nM
remaining at 1 h [4]: 93.2%
remaining at 1 h [5]: 92%
half-life [7]: 42 min
Structure (SMILES): Cc1ccccc1NC(=O)C[C@@H](C)C(=O)N[C@@H]1C(=O)N2CCCN2Cc2ccccc21
Activity [6]: Active

Druguptake/dose [9]: 264 nM
logP [10]: 2.3
clearance [11]: 6 mL/min/kg
IC50 [12]: 0.16 µM
concentration at 16 h [15]: 136 nM
concentration at 16 h [16]: 0.8 nM
concentration at 24 h [17]: 3560 nM
concentration at 24 h [18]: 231 nM
Structure (SMILES): Cc1ncc(F)cc1NC(=O)C[C@H](C(=O)N[C@@H]1C(=O)N2CC3(CC3)CN2C(=O)c2ccccc21)C1CC1
Activity [8]: Active
Activity [13]: Non-Toxic
inhibition in vivo at 10 mg/kg [14]: 50%
Activity [19]: Dose-dependent effect
Activity [20]: Active
Activity [21]: Dose-dependent effect
